Results published in ChEMBL document CHEMBL1153905, “Functionalized 3-benzylidene-indolin-2-ones: inducers of NAD(P)H-quinone oxidoreductase 1 (NQO1) with antiproliferative activity” (Bioorg Med Chem, 2009).

How the values were obtained:
[1] = Cytotoxicity against mouse Hepa-1c1c7 cells after 48 hrs by MTT assay; type: cell-based; conditions: hepa-1c1c7, 48 h
In short: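 Murine hepatoma cells in α-MEM with 10% heat- and charcoal-treated fetal calf serum, passages 6–17; MTT read-out as for the cancer lines but with 48 h compound exposure. Highest concentration tested 25 µM. IC50 from survival-versus-concentration curve; mean and SD, n = 3.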

[2] = test system: HCT-116; test: Cell cycle arrest in human HCT116 cells released from G2 block assessed as accumulation at sub G1 phase at 5 uM after 24 hrs by flow cytometry; type: functional
[3] = test system: MCF7; test: Antiproliferative activity against human MCF7 cells after 72 hrs by MTT assay; type: functional, cell-based; conditions: MCF7, 72 h
In short: (§1)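 Cells seeded at 10,000 (MCF7), 4000 (HCT116) or 5000 (CCL186) per well and grown 24 h; MCF7 and CCL186 in EMEM with pyruvate, glutamine, 10% FBS; HCT116 in McCoy's 5A with 10% FBS. Compounds from DMSO stocks (≤1% DMSO final), 72 h exposure; MTT 0.5 mg/ml for 3 h, formazan in DMSO read at 590 nm. IC50 from sigmoidal survival curve, three separate occasions.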

[4] = test system: HCT-116; test: Cell cycle arrest in human HCT116 cells released from G1 block assessed as accumulation at S phase at 5 uM after 24 hrs by flow cytometry; type: functional
[5] = test system: HCT-116; test: Cell cycle arrest in human HCT116 cells released from G1 block assessed as accumulation at sub G1 phase at 5 uM after 24 hrs by flow cytometry; type: functional
[6] = test system: MCF7; test: Selectivity ratio of IC50 for human CCL186 cells to IC50 for human MCF7 cells
In short: (§2)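 MTT assay. MCF7 and CCL186 cells were grown in EMEM/10% FBS, HCT116 in McCoy's 5A/10% FBS. Seeding was 10,000 (MCF7), 4000 (HCT116) and 5000 (CCL186) cells per well, 24 h. Compound exposure was 72 h, DMSO ≤1% final. MTT 0.5 mg/ml for 3 h, formazan dissolved in DMSO, A590. IC50 came from sigmoidal survival curves, with 3 separate occasions per concentration. Ratio = IC50 CCL186 / IC50 of the cancer line.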

[7] = test system: HCT-116; test: Antiproliferative activity against human HCT116 cells after 72 hrs by MTT assay; type: functional, cell-based; conditions: HCT-116, 72 h; in short: as §1
[8] = test system: HCT-116; test: Cell cycle arrest in human HCT116 cells released from G2 block assessed as accumulation at G1 phase at 5 uM after 24 hrs by flow cytometry; type: functional
[9] = test system: HCT-116; test: Cell cycle arrest in human HCT116 cells released from G2 block assessed as accumulation at G2/M phase at 5 uM after 24 hrs by flow cytometry; type: functional
[10] = Selectivity ratio of IC50 for human CCL186 cells to IC50 for human HCT116 cells; type: ADME, cell-based, HCT-116; conditions: CCL186 cells and HCT116 cells, read-out: Ratio IC50; in short: as §2
[11] = test system: HCT-116; test: Cell cycle arrest in human HCT116 cells released from G2 block assessed as accumulation at S phase at 5 uM after 24 hrs by flow cytometry; type: functional
[12] = test system: HCT-116; test: Cell cycle arrest in human HCT116 cells released from G1 block assessed as accumulation at G2/M phase at 5 uM after 24 hrs by flow cytometry; type: functional
[13] = Antiproliferative activity against human CCL186 cells after 72 hrs by MTT assay; type: cell-based; conditions: CCL186, 72 h; in short: as §1
[14] = test system: HCT-116; test: Cell cycle arrest in human HCT116 cells released from G1 block assessed as accumulation at G1 phase at 5 uM after 24 hrs by flow cytometry; type: functional
[15] = molecular target: T1, CYP1A1 (Mus musculus, UniProt P00184); test: Induction of CYP1A1 activity in mouse Hepa-1c1c7 cells assessed as induction ratio at 0.05 uM after 48 hrs by EROD assay relative to control; type: ADME, cell-based
T1 sequence (P00184 whole entry): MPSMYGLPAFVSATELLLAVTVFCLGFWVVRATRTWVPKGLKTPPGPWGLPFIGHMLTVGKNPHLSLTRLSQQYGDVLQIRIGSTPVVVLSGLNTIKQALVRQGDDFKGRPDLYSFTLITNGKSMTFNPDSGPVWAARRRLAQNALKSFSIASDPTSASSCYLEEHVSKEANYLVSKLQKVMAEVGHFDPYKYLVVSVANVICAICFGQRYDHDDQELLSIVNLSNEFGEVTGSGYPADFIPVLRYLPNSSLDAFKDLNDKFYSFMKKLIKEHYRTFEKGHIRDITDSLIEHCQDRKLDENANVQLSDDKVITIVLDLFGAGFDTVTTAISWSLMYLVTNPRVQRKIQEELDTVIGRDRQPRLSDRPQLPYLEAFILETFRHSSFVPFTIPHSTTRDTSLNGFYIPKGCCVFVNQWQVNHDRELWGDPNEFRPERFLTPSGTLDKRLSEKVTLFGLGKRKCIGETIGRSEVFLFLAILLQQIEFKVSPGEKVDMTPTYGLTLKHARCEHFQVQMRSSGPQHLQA
In short: (§3)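 About 10,000 Hepa1c1c7 cells/well cultured 24 h, then compound (0.5% DMSO final) for 48 h, at roughly 4 × the concentration doubling NQO1 activity. After PBS wash, cells given 5 µM 7-ethoxyresorufin plus 2 mM salicylamide, 37 °C, 40 min; resorufin fluorescence ex 530/em 590 nm, corrected for compound fluorescence. Ratio = (treated − blank)/(DMSO control − blank); mean ± SD, n = 3.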

[16] = test system: HCT-116; test: Cell cycle arrest in human HCT116 cells released from G1 block assessed as accumulation at G2/M phase at 10 uM after 24 hrs by flow cytometry; type: functional
[17] = test system: HCT-116; test: Cell cycle arrest in human HCT116 cells released from G2 block assessed as accumulation at S phase at 10 uM after 24 hrs by flow cytometry; type: functional
[18] = test system: HCT-116; test: Cell cycle arrest in human HCT116 cells released from G2 block assessed as accumulation at G2/M phase at 10 uM after 24 hrs by flow cytometry; type: functional
[19] = test system: HCT-116; test: Cell cycle arrest in human HCT116 cells released from G2 block assessed as accumulation at sub G1 phase at 10 uM after 24 hrs by flow cytometry; type: functional
[20] = test system: HCT-116; test: Cell cycle arrest in human HCT116 cells released from G1 block assessed as accumulation at G1 phase at 10 uM after 24 hrs by flow cytometry; type: functional
[21] = test system: HCT-116; test: Cell cycle arrest in human HCT116 cells released from G1 block assessed as accumulation at S phase at 10 uM after 24 hrs by flow cytometry; type: functional
[22] = test system: HCT-116; test: Cell cycle arrest in human HCT116 cells released from G2 block assessed as accumulation at G1 phase at 10 uM after 24 hrs by flow cytometry; type: functional
[23] = test system: HCT-116; test: Cell cycle arrest in human HCT116 cells released from G1 block assessed as accumulation at sub G1 phase at 10 uM after 24 hrs by flow cytometry; type: functional
[24] = molecular target: NAD(P)H dehydrogenase [quinone] 1 (Mus musculus) (UniProt Q64669); test: Induction of NQO1 activity in mouse Hepa-1c1c7 cells assessed as induction ratio at 0.05 uM after 48 hrs by MTT assay relative to control; type: cell-based
Chain of NAD(P)H dehydrogenase [quinone] 1 (Mus musculus) (Q64669 whole entry): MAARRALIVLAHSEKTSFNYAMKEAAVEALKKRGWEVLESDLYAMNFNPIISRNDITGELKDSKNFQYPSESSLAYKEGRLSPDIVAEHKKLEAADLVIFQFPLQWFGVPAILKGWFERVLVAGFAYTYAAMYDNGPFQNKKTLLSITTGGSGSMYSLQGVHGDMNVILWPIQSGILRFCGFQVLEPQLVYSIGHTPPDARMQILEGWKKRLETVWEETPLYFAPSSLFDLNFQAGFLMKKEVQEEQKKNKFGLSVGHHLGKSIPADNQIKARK
In short: (§4)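 Hepa1c1c7 cells, 10,000 per well, 24 h, were then treated 48 h (DMSO ≤0.5%). Digitonin/EDTA lysates were assayed for menadione-dependent MTT-formazan formation using a G6P/G6PDH NADPH-generating mix with FAD at pH 7.4. The reaction ran 5 min, was stopped with dicoumarol, and read at A590. Degree of induction = (A test − blank)/(A control − blank). Ratios were read off the induction–concentration plot at the EROD test concentration.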

[25] = molecular target: NAD(P)H dehydrogenase [quinone] 1 (Mus musculus) (UniProt Q64669); test: Induction of NQO1 activity in mouse Hepa-1c1c7 cells assessed as induction ratio at 0.5 uM after 48 hrs by MTT assay relative to control; type: cell-based; in short: as §4
[26] = molecular target: T1, CYP1A1; test: Induction of CYP1A1 activity in mouse Hepa-1c1c7 cells assessed as induction ratio at 0.5 uM after 48 hrs by EROD assay relative to control; type: ADME, cell-based; in short: as §3

## COc1ccc(/C=C2/C(=O)Nc3ccccc32)c(OC)c1
[1]
  IC50: 11.1 µM
[2]
  Activity: 12.49%
[3]
  IC50: 3.3 µM
[4]
  Activity: 12.37%
[5]
  Activity: 2.64%
[6]
  Ratio IC50: 0.7
[7]
  IC50: 8.8 µM
[8]
  Activity: 34.66%
[9]
  Activity: 39.43%
[10]
  selectivity ratio: 1.8
[11]
  Activity: 13.43%
[12]
  Activity: 58.82%
[13]
  IC50: 5.8 µM
[14]
  Activity: 26.14%

## COc1ccc(OC)c(/C=C2/C(=O)Nc3ccccc32)c1
[15]
  fold induction at 48 h, 0.05 µM: 3.08
[1]
  IC50: > 25 µM
[16]
  Activity: 46.51%
[17]
  Activity: 16.68%
[3]
  IC50: 7.7 µM
[6]
  Ratio IC50: 3.5
[18]
  Activity: 34.26%
[7]
  IC50: 5.1 µM
[19]
  Activity: 9.83%
[20]
  Activity: 24.24%
[21]
  Activity: 26.68%
[10]
  selectivity ratio: 2.4
[22]
  Activity: 39.33%
[13]
  IC50: 18.1 µM
[23]
  Activity: 2.64%
[24]
  Ratio: 3.32

## COc1ccc2c(c1)NC(=O)/C2=C/c1cccc(C(F)(F)F)c1
[1]
  IC50: 2.6 µM
[2]
  Activity: 20.69%
[25]
  Ratio: 4.22
[3]
  IC50: 3.8 µM
[4]
  Activity: 19.12%
[5]
  Activity: 4.39%
[6]
  Ratio IC50: 2.8
[7]
  IC50: 1.9 µM
[8]
  Activity: 30.55%
[9]
  Activity: 31.58%
[10]
  selectivity ratio: 1.4
[26]
  fold induction at 48 h, 0.5 µM: 1.36
[11]
  Activity: 17.96%
[12]
  Activity: 59.16%
[13]
  IC50: 5.4 µM
[14]
  Activity: 17.5%
